Measured values reported in ChEMBL document CHEMBL4190362, “Synthesis, biological evaluation and quantitative structure-active relationships of 1,3-thiazolidin-4-one derivatives. A promising chemical scaffold endowed with high antifungal potency and low cytotoxicity” (Eur J Med Chem, 2017).

Legend:
Type in all cases: functional
Staphylococcus aureus = experiment: Antibacterial activity against Staphylococcus aureus assessed as inhibition of microbial growth incubated for 18 to 22 hrs by broth microdilution method
Outline: (§1)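 Broth microdilution in Mueller-Hinton II broth following NCCLS recommendations; compounds dissolved in DMSO.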

Staphylococcus warneri = experiment: Antibacterial activity against Staphylococcus warneri assessed as inhibition of microbial growth incubated for 18 to 22 hrs by broth microdilution method; outline: as §1
Enterococcus faecalis = experiment: Antibacterial activity against Streptococcus faecalis assessed as inhibition of microbial growth incubated for 18 to 22 hrs by broth microdilution method; outline: as §1
Escherichia coli = experiment: Antibacterial activity against Escherichia coli assessed as inhibition of microbial growth incubated for 18 to 22 hrs by broth microdilution method; outline: as §1
Proteus mirabilis = experiment: Antibacterial activity against Proteus mirabilis assessed as inhibition of microbial growth incubated for 18 to 22 hrs by broth microdilution method; outline: as §1
Enterobacter = experiment: Antibacterial activity against Enterobacter spp. assessed as inhibition of microbial growth incubated for 18 to 22 hrs by broth microdilution method; outline: as §1
Klebsiella oxytoca = experiment: Antibacterial activity against Klebsiella oxytoca assessed as inhibition of microbial growth incubated for 18 to 22 hrs by broth microdilution method; outline: as §1
Candida albicans = experiment: Antifungal activity against Candida albicans clinical isolates assessed as inhibition of microbial growth incubated for 24 hrs by broth microdilution method
Outline: (§2)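 Twenty-two clinical Candida isolates (8 C. albicans, 4 C. glabrata, 3 C. tropicalis, 3 C. krusei, 2 C. parapsilosis, 2 C. sake) were identified by colony morphology and biochemistry and subcultured at 35 °C for purity. Compounds were dissolved in DMSO and tested by broth microdilution in Sabouraud dextrose broth per NCCLS/CLSI/EUCAST guidance. Values are geometric mean MIC per species (µg/mL).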

Nakaseomyces glabratus = experiment: Antifungal activity against Candida glabrata clinical isolates assessed as inhibition of microbial growth incubated for 24 hrs by broth microdilution method; outline: as §2
Candida tropicalis = experiment: Antifungal activity against Candida tropicalis clinical isolates assessed as inhibition of microbial growth incubated for 24 hrs by broth microdilution method; outline: as §2
Pichia kudriavzevii = experiment: Antifungal activity against Candida krusei clinical isolates assessed as inhibition of microbial growth incubated for 24 hrs by broth microdilution method; outline: as §2
Candida parapsilosis = experiment: Antifungal activity against Candida parapsilosis clinical isolates assessed as inhibition of microbial growth incubated for 24 hrs by broth microdilution method; settings: Lodderomyces parapsilosis; outline: as §2
[Candida] sake = Antifungal activity against Candida sake clinical isolates assessed as inhibition of microbial growth incubated for 24 hrs by broth microdilution method; settings: Fermentozyma sake; outline: as §2

| Structure (SMILES) | MIC (Staphylococcus aureus) | MIC (Staphylococcus warneri) | MIC (Enterococcus faecalis) | MIC (Escherichia coli) | MIC (Proteus mirabilis) | MIC (Enterobacter) | MIC (Klebsiella oxytoca) | MIC (Candida albicans) | MIC (Nakaseomyces glabratus) | MIC (Candida tropicalis) | MIC (Pichia kudriavzevii) | MIC (Candida parapsilosis) | MIC ([Candida] sake) |
| --- | --- | --- | --- | --- | --- | --- | --- | --- | --- | --- | --- | --- | --- |
| CC1CCCC/C1=N/N=C1/SCC(=O)N1Cc1ccccc1 (stereo not given) | ≥ 256 µg/mL | ≥ 256 µg/mL | ≥ 256 µg/mL | ≥ 256 µg/mL | ≥ 256 µg/mL | ≥ 256 µg/mL | ≥ 256 µg/mL | 16 µg/mL | 2 µg/mL | 32 µg/mL | 16 µg/mL | 4 µg/mL | 16 µg/mL |
| C/C(=N/N=C1/SCC(=O)N1Cc1ccccc1)c1ccc2ccccc2c1 | ≥ 256 µg/mL | ≥ 256 µg/mL | ≥ 256 µg/mL | ≥ 256 µg/mL | ≥ 256 µg/mL | ≥ 256 µg/mL | ≥ 256 µg/mL | 8 µg/mL | 16 µg/mL | 256 µg/mL | 16 µg/mL | 16 µg/mL | 16 µg/mL |
| C/C(=N/N=C1\NC(=O)CS1)c1ccc(/C(C)=N\N=C2/NC(=O)CS2)cc1 | ≥ 256 µg/mL | ≥ 256 µg/mL | ≥ 256 µg/mL | ≥ 256 µg/mL | ≥ 256 µg/mL | ≥ 256 µg/mL | ≥ 256 µg/mL | 2 µg/mL | 2 µg/mL | 2 µg/mL | 2 µg/mL | 2 µg/mL | 2 µg/mL |
| CCC/C(C)=N\N=C1\SCC(=O)N1Cc1ccccc1 | ≥ 256 µg/mL | ≥ 256 µg/mL | ≥ 256 µg/mL | ≥ 256 µg/mL | ≥ 256 µg/mL | ≥ 256 µg/mL | ≥ 256 µg/mL | 8 µg/mL | 2 µg/mL | 8 µg/mL | 16 µg/mL | 8 µg/mL | 32 µg/mL |
| C/C(=N/N=C1/SCC(=O)N1Cc1ccccc1)c1ccccc1[N+](=O)[O-] | ≥ 256 µg/mL | ≥ 256 µg/mL | ≥ 256 µg/mL | ≥ 256 µg/mL | ≥ 256 µg/mL | ≥ 256 µg/mL | ≥ 256 µg/mL | 2 µg/mL | 2 µg/mL | 2 µg/mL | 8 µg/mL | 2 µg/mL | 4 µg/mL |
| CC1CCC/C1=N/N=C1/SCC(=O)N1Cc1ccccc1 (stereo not given) | ≥ 256 µg/mL | ≥ 256 µg/mL | ≥ 256 µg/mL | ≥ 256 µg/mL | ≥ 256 µg/mL | ≥ 256 µg/mL | ≥ 256 µg/mL | 8 µg/mL | 8 µg/mL | 8 µg/mL | 4 µg/mL | 4 µg/mL | 4 µg/mL |
| CC1CC/C(=N/N=C2/SCC(=O)N2Cc2ccccc2)C1 (stereo not given) | ≥ 256 µg/mL | ≥ 256 µg/mL | ≥ 256 µg/mL | ≥ 256 µg/mL | ≥ 256 µg/mL | ≥ 256 µg/mL | ≥ 256 µg/mL | 256 µg/mL | 256 µg/mL | 256 µg/mL | 256 µg/mL | 256 µg/mL | 256 µg/mL |
| CCCC/C(C)=N\N=C1\SCC(=O)N1Cc1ccccc1 | ≥ 256 µg/mL | ≥ 256 µg/mL | ≥ 256 µg/mL | ≥ 256 µg/mL | ≥ 256 µg/mL | ≥ 256 µg/mL | ≥ 256 µg/mL | 2 µg/mL | 2 µg/mL | 2 µg/mL | 2 µg/mL | 2 µg/mL | 4 µg/mL |
| O=C1CS/C(=N/N=C2CCCCCC2)N1Cc1ccccc1 | ≥ 256 µg/mL | ≥ 256 µg/mL | ≥ 256 µg/mL | ≥ 256 µg/mL | ≥ 256 µg/mL | ≥ 256 µg/mL | ≥ 256 µg/mL | 256 µg/mL | 256 µg/mL | 256 µg/mL | 256 µg/mL | 256 µg/mL | 256 µg/mL |
| C/C(=N/N=C1/SCC(=O)N1Cc1ccccc1)c1ccc(Cl)s1 | ≥ 256 µg/mL | ≥ 256 µg/mL | ≥ 256 µg/mL | ≥ 256 µg/mL | ≥ 256 µg/mL | ≥ 256 µg/mL | ≥ 256 µg/mL | 256 µg/mL | 8 µg/mL | 256 µg/mL | 128 µg/mL | 128 µg/mL | 128 µg/mL |
| CCCCCC/C(C)=N\N=C1\SCC(=O)N1Cc1ccccc1 | ≥ 256 µg/mL | ≥ 256 µg/mL | ≥ 256 µg/mL | ≥ 256 µg/mL | ≥ 256 µg/mL | ≥ 256 µg/mL | ≥ 256 µg/mL | 8 µg/mL | 8 µg/mL | 16 µg/mL | 16 µg/mL | 16 µg/mL | 16 µg/mL |
| C/C(=N/N=C1/SCC(=O)N1Cc1ccccc1)c1ccc([N+](=O)[O-])cc1 | ≥ 256 µg/mL | ≥ 256 µg/mL | ≥ 256 µg/mL | ≥ 256 µg/mL | ≥ 256 µg/mL | ≥ 256 µg/mL | ≥ 256 µg/mL | 8 µg/mL | 4 µg/mL | 8 µg/mL | 4 µg/mL | 4 µg/mL | 8 µg/mL |
| C/C(=N/N=C1/SCC(=O)N1Cc1ccccc1)c1ccco1 | ≥ 256 µg/mL | ≥ 256 µg/mL | ≥ 256 µg/mL | ≥ 256 µg/mL | ≥ 256 µg/mL | ≥ 256 µg/mL | ≥ 256 µg/mL | 256 µg/mL | 256 µg/mL | 256 µg/mL | 256 µg/mL | 256 µg/mL | 256 µg/mL |
| C/C(=N/N=C1/SCC(=O)N1Cc1ccccc1)c1ccncc1 | ≥ 256 µg/mL | ≥ 256 µg/mL | ≥ 256 µg/mL | ≥ 256 µg/mL | ≥ 256 µg/mL | ≥ 256 µg/mL | ≥ 256 µg/mL | 8 µg/mL | 16 µg/mL | 32 µg/mL | 2 µg/mL | 32 µg/mL | 32 µg/mL |
| CC1=C(/C=N\N=C2\SCC(=O)N2Cc2ccccc2)C(C)(C)CC=C1 | ≥ 256 µg/mL | ≥ 256 µg/mL | ≥ 256 µg/mL | ≥ 256 µg/mL | ≥ 256 µg/mL | ≥ 256 µg/mL | ≥ 256 µg/mL | 4 µg/mL | 4 µg/mL | 2 µg/mL | 4 µg/mL | 4 µg/mL | 2 µg/mL |
| OC(Cn1cncn1)(Cn1cncn1)c1ccc(F)cc1F [FLUCONAZOLE] |  |  |  |  |  |  |  | 2 µg/mL | 2 µg/mL | 2 µg/mL | 2 µg/mL | 2 µg/mL | 2 µg/mL |
| Clc1ccc(C(Cn2ccnc2)OCc2ccsc2Cl)c(Cl)c1 (stereo not given) [TIOCONAZOLE] |  |  |  |  |  |  |  | 8 µg/mL | 4 µg/mL | 8 µg/mL | 8 µg/mL | 8 µg/mL | 4 µg/mL |
| CC(=O)N1CCN(c2ccc(OCC3COC(Cn4ccnc4)(c4ccc(Cl)cc4Cl)O3)cc2)CC1 (stereo not given) [KETOCONAZOLE] |  |  |  |  |  |  |  | 2 µg/mL | 2 µg/mL | 2 µg/mL | 4 µg/mL | 2 µg/mL | 4 µg/mL |
| Clc1ccc(COC(Cn2ccnc2)c2ccc(Cl)cc2Cl)c(Cl)c1 (stereo not given) [MICONAZOLE] |  |  |  |  |  |  |  | 2 µg/mL | 4 µg/mL | 2 µg/mL | 4 µg/mL | 4 µg/mL | 2 µg/mL |
| C[C@@H]1[C@H](O)[C@@H](C)/C=C/C=C/C=C/C=C/C=C/C=C/C=C/[C@H](O[C@@H]2O[C@H](C)[C@@H](O)[C@H](N)[C@@H]2O)C[C@@H]2O[C@](O)(C[C@@H](O)C[C@@H](O)[C@H](O)CC[C@@H](O)C[C@@H](O)CC(=O)O[C@H]1C)C[C@H](O)[C@H]2C(=O)O [AMPHOTERICIN B] |  |  |  |  |  |  |  | 4 µg/mL | 4 µg/mL | 2 µg/mL | 4 µg/mL | 2 µg/mL | 2 µg/mL |
